The term MIC denotes the lowest concentration that inhibits growth of the organism. Higher therefore signals weaker potency. The LC50 is the concentration lethal to half of the exposed cells or organisms.

Values after ≈ are worked out from the molar mass of the structure shown.

We go through 14 molecules from ChEMBL document CHEMBL4393705, “New chalcone-sulfonamide hybrids exhibiting anticancer and antituberculosis activity” (Eur J Med Chem, 2019).

Data set [1] relates to Mycobacterium tuberculosis. Put plainly: Antitubercular activity against Mycobacterium tuberculosis H37Rv ATCC27294 measured after 2-3 weeks by agar dilution SPOTi assay. Type of data set: functional. The conditions noted are these: H37Rv ATCC 27294. The method, boiled down:
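Agar dilution SPOTi on Middlebrook 7H10 with 0.5% glycerol and 10% OADC. Final compound levels 50, 20, 10, 5, 2 mg/L, added from DMSO dilutions. 2 µL of a 10^6 CFU/mL inoculum from a 4-week Löwenstein-Jensen culture spotted per well, incubated 2-3 weeks at 37°C. MIC is the lowest concentration with no visible growth. Repeated on a separate day; isoniazid was the reference.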
A general note: In agar dilution, organisms are placed on agar that contains the substance at set levels.

The next data set deals with K562. Put plainly: Anticancer activity against human K562 cells assessed as tumour cell growth at 10 uM after 48 hrs by SRB assay relative to control. Type of data set: functional. In short, it runs like this: (§1)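 NCI 60-line primary screen at a single 10 μM dose in RPMI-1640 with 5% FBS and 2 mM L-glutamine. Cells were preincubated 24 h at 37 °C in 5% CO₂, with time-zero plates fixed with TCA. Compounds (DMSO, diluted in gentamicin medium) were incubated 48 h, then cells TCA-fixed and stained with 0.4% SRB (A515). Growth percent was derived from time-zero, control and treated absorbances.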

A further data set has as its system NIH3T3. The experiment in a line: Cytotoxicity against mouse 3T3 cells assessed as cell viability measured after 48 hrs by MTT assay. Type of data set: cell-based. Conditions: nih3t3, 48 h. In short, it runs like this:
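3T3 fibroblasts in DMEM with 10% FBS and penicillin-streptomycin, seeded at 10^4 cells/well 24 h prior. Exposed 48 h to two-fold serial dilutions from a 100 mg/mL DMSO stock. MTT (5 mg/mL in PBS) added for 1.5 h, formazan dissolved in DMSO, read at 530 nm. Duplicate runs on different days. Value interpolated between DMSO (100%) and cycloheximide (0%) controls.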
Background: Tetrazolium dyes change colour on reduction, which living cells bring about.

Another data set relates to SR. Put plainly: Anticancer activity against human SR cells assessed as tumour cell growth at 10 uM after 48 hrs by SRB assay relative to control. It counts as functional. The method, boiled down: as §1
On the technique in general: Sulforhodamine B stains cellular protein and so reports cell mass.

Data set [2] deals with Mycolicibacterium smegmatis. The experiment in a line: Antibacterial activity against Mycobacterium smegmatis MC2 155 measured after 48 hrs by agar dilution SPOTi assay. It counts as functional. The conditions noted are these: MC2 155, 48 h. The method, boiled down: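 SPOTi agar dilution on Middlebrook 7H10 without OADC. Cells were passaged in Middlebrook 7H9 and then spotted. Compounds were tested at 100, 50, 20, 10 and 5 mg/L, with kanamycin as positive control. Plates were incubated 48 h at 37°C. MIC was taken as the lowest concentration with no visible growth.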

For a further data set, the system named is Staphylococcus aureus. The experiment in a line: Antibacterial activity against Staphylococcus aureus measured every 120 mins for 36 hrs by LB broth two-fold serial dilution method. Type of data set: functional. The method, boiled down: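 Panel of 12 laboratory and clinical S. aureus strains with varied drug-susceptibility patterns. Compounds were two-fold serially diluted in LB broth from a maximum of 32 mg/L. Growth was followed by OD600 every 120 min for 36 h. Vancomycin was the positive control, and runs were in duplicate.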

Data set [3] in a line: Selectivity index, ratio of LC50 for mouse 3T3 cells to MIC for Mycobacterium tuberculosis H37Rv ATCC27294. Type of data set: toxicity. The conditions noted are these: read-out: Selectivity Index.
For the next data set, the system named is HCT-116. Put plainly: Anticancer activity against human HCT116 cells assessed as tumour cell growth at 10 uM after 48 hrs by SRB assay relative to control. It counts as functional. In short, it runs like this:
as §1

The next data set relates to M14. Put plainly: Anticancer activity against human M14 cells assessed as tumour cell growth at 10 uM after 48 hrs by SRB assay relative to control. It counts as functional. The method, boiled down: as §1
A further data set concerns HL-60. Put plainly: Anticancer activity against human HL60 cells assessed as tumour cell growth at 10 uM after 48 hrs by SRB assay relative to control. It counts as functional. In short, it runs like this:
as §1

With `COc1ccc(/C=C/C(=O)c2ccc(OC)c(S(N)(=O)=O)c2)cc1`, the MIC in [1] is over 144 µM; in data set [2], over 175 µM; in the data set with Staphylococcus aureus it was over 57 µM. Also, the Activity was determined as 38.78% in the data set with K562 and 28.1% in the data set with SR. Besides, the LC50 with NIH3T3 came to 96 µM.
Consider `COc1ccc(C(=O)/C=C/c2ccccc2)cc1S(=O)(=O)Nc1c(N)nc(SC)[nH]c1=O`, for which the figures for the MIC (in [1]; in data set [2]; with Staphylococcus aureus) were 42 µM (≈ 19.8 µg/mL), over 175 µM and over 57 µM, respectively. The Activity with K562 amounted to 35.63%; in the data set on HCT-116 it was 35.18%. The 50% lethal concentration (LC50) with NIH3T3 stood at 17 µM. For the same molecule, the selectivity ratio in data set [3] amounted to 0.4.
In the case of `COc1ccc(C(=O)/C=C/c2cc(OC)c(OC)c(OC)c2)cc1S(=O)(=O)Nc1c(N)nc(SC)[nH]c1=O`, the MIC in data set [1] is over 89 µM; in data set [2], over 175 µM; against Staphylococcus aureus, over 57 µM. The LC50 in the data set with NIH3T3 was 2.1 µM.
As to `COc1ccc(C(=O)/C=C/c2ccc3c(c2)OCO3)cc1S(N)(=O)=O`, the MIC is over 138 µM in data set [1], over 175 µM in data set [2] and over 57 µM against Staphylococcus aureus. For the same molecule, the Activity in the data set on K562 came out at 44.59%; in the data set on HCT-116, 19.22%. In addition, the LC50 in the data set on NIH3T3 was 132 µM.
As to `COc1ccc(C(=O)/C=C/c2ccc3c(c2)OCO3)cc1S(=O)(=O)Nc1c(N)nc(SC)[nH]c1=O`, the MIC is over 97 µM in [1], over 175 µM in [2] and over 57 µM against Staphylococcus aureus. The Activity in the data set with K562 is 53.79%; in the data set on HCT-116, 18.36%. Besides, in the data set with NIH3T3, the LC50 turned out to be 7.1 µM.
As for `COc1ccc(C(C)=O)cc1S(=O)(=O)Nc1c(N)nc(SC)[nH]c1=O`, the minimum inhibitory concentration (MIC) in data set [1] was over 130 µM; in data set [2] it was over 175 µM; against Staphylococcus aureus, over 57 µM. Further, in the data set on NIH3T3, the 50% lethal concentration (LC50) is over 1600 µM. Further, in the data set on M14, the Activity came to 94.85%.
In the case of `COc1ccc(C(=O)/C=C/c2ccc(C)cc2)cc1S(=O)(=O)Nc1c(N)nc(SC)[nH]c1=O`, the results for the minimal inhibitory concentration (MIC) (in data set [1]; in [2]; against Staphylococcus aureus) were 41 µM (≈ 19.9 µg/mL), over 175 µM and over 57 µM, respectively. For the same molecule, the Activity stood at 38.79% in the data set with K562 and 10.78% in the data set with HCT-116. The LC50 in the data set with NIH3T3 came to 7.2 µM. In [3], the selectivity ratio is 0.18.
As for `COc1ccc(C(=O)/C=C/c2ccccc2)cc1S(N)(=O)=O`, the MIC in data set [1] is 16 µM (≈ 5.08 µg/mL); in data set [2], over 175 µM; against Staphylococcus aureus, over 57 µM. Also, in the data set on K562, the Activity came to 7.9%. In addition, the LC50 with NIH3T3 stood at 7.7 µM. Moreover, the selectivity ratio in data set [3] came to 0.48.
As for `COc1ccc(C(=O)/C=C/c2cc(OC)c(OC)c(OC)c2)cc1S(N)(=O)=O`, the minimal inhibitory concentration (MIC) in data set [1] is over 123 µM; in [2], over 175 µM; against Staphylococcus aureus it was over 57 µM. Further, in the data set on NIH3T3, the LC50 is 2.4 µM.
`COc1ccc(/C=C/C(=O)c2ccc(OC)c(S(=O)(=O)Nc3c(N)nc(SC)[nH]c3=O)c2)cc1`: the MIC in data set [1] was over 100 µM; in data set [2] it was over 175 µM; against Staphylococcus aureus, over 57 µM. Besides, the Activity is reported as 54.26% with K562 and 24.01% in the data set on HCT-116. For the same molecule, the LC50 in the data set on NIH3T3 came out at 6.5 µM.
Turning to `COc1ccc(C(=O)/C=C/c2ccc(C)cc2)cc1S(N)(=O)=O`, the MIC in [1] was 30 µM (≈ 9.94 µg/mL); in data set [2], over 175 µM; against Staphylococcus aureus, over 57 µM. Also, the Activity in the data set on K562 stood at 3.04%. Besides, the LC50 with NIH3T3 was 4.3 µM. The selectivity ratio in data set [3] stood at 0.14.
For `COc1ccc(C(C)=O)cc1S(N)(=O)=O`, the MIC in data set [1] is over 218 µM; in data set [2] it was over 175 µM; against Staphylococcus aureus, over 57 µM. Further, in the data set on NIH3T3, the LC50 is over 2700 µM. For the same molecule, in the data set on HL-60, the Activity is 74.74%.
Consider `C[C@@H]1C[C@@H]([C@H](O)CC2CC(=O)NC(=O)C2)C(=O)[C@@H](C)C1` [CYCLOHEXIMIDE], for which the LC50 in the data set with NIH3T3 is under 2.2 µM.
For the molecule `NNC(=O)c1ccncc1` [ISONIAZID], the lowest concentration to inhibit growth in [1] (MIC) was 0.36 µM (≈ 0.0494 µg/mL).
